Assay results as given in ChEMBL document CHEMBL6134784, “Furoxan-piplartine hybrids as effective NO donors and ROS inducers in PC3 cancer cells: design, synthesis, and biological evaluation” (RSC Med Chem, 2024).
Active and inactive are the calls of the source. The calls are words filed in the database; no cut-off is given here.

What was measured:
[1] = Selectivity index, ratio of IC50 for cytotoxicity against human PNT2 cells to IC50 for cytotoxicity against human PC-3 cells; assay type: toxicity, cell-based; conditions: PNT2 cells versus PC-3 cells, read-out: Ratio IC50
Summary of the method: (§1)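 CCK-8 was added for 3 h and A450 read, with vehicle set as 100% viability. IC50 was fitted by nonlinear regression from ≥2 experiments in triplicate. SI = normal-cell IC50 divided by the matched cancer-cell IC50.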

PC-3 [2] = assay: Induction of nitric oxide production in human PC-3 cells assessed as nitrite level at 100 uM measured after 12 to 48 hrs by Griess assay; assay type: functional; conditions: time 12-48 hrs
Summary of the method: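 PC3 cells were seeded at 1×10^4 per well and grown 24 h, then moved to serum-free RPMI with 100 μM compound for 12, 24 or 48 h at 37 °C. Supernatant was mixed with 1% sulfanilamide in 2.5% H3PO4 (10 min, dark), then 0.1% NED (10 min, 37 °C), and A540 was read. Nitrite was calculated from a NaNO2 curve (0–100 μM). Controls were DMSO and SNP 100 μM. Data from ≥3 independent experiments in triplicate, mean ± SD.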

OVCAR-3 = assay: Cytotoxicity against human OVCAR-3 cells assessed as reduction in cell viability measured after 48 hrs by CCK-8 assay; assay type: functional, cell-based; conditions: OVCAR-3, 48 h
Summary of the method: (§2)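 CCK-8 viability: cells grown in RPMI-1640 with 10% FBS, 1×10^4 per well, attached 24 h, then medium replaced with fresh medium containing a range of compound concentrations for 48 h at 37 °C, 5% CO2. CCK-8 added 3 h, absorbance 450 nm; vehicle control set as 100%. IC50 by nonlinear regression, mean ± SD, at least two experiments in triplicate.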

[3] = Cytotoxicity against human MCF-10A cells assessed as reduction in cell viability measured after 48 hrs by CCK-8 assay; assay type: toxicity, cell-based; summary of the method: as §2
[4] = Selectivity index, ratio of IC50 for cytotoxicity against human MCF-10A cells to IC50 for cytotoxicity against human MCF7 cells; assay type: toxicity, cell-based; conditions: MCF-10A cells versus MCF7 cells, read-out: Ratio IC50; summary of the method: as §1
PC-3 [5] = assay: Cytotoxicity against human PC-3 cells assessed as reduction in cell viability measured after 48 hrs by CCK-8 assay; assay type: functional, cell-based; conditions: PC-3, 48 h; summary of the method: as §2
PC-3 [6] = assay: Cytotoxicity against human PC-3 cells assessed as reduction in cell viability at 0.24 uM measured after 24 hrs in presence of antioxidant N-acetyl-L-cysteine by SRB assay; assay type: functional, cell-based
Summary of the method: (§3)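 SRB assay: PC3 seeded 1×10^4 per well, after 24 h exposed 24 h at 37 °C, 5% CO2 with or without 1 mM N-acetyl-L-cysteine; vehicle 0.1% DMSO. Fixed with 15% TCA at 4 °C for 1 h, dried, stained 0.4% sulforhodamine B, dye solubilized in 10 mM Tris, absorbance 540 nm; ANOVA/Tukey.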

MCF7 = assay: Cytotoxicity against human MCF7 cells assessed as reduction in cell viability measured after 48 hrs by CCK-8 assay; assay type: functional, cell-based; conditions: MCF7, 48 h; summary of the method: as §2
PC-3 [7] = assay: Cytotoxicity against human PC-3 cells assessed as reduction in cell viability at 0.24 uM measured after 24 hrs by SRB assay; assay type: functional, cell-based; summary of the method: as §3
[8] = Cytotoxicity against human PNT2 cells assessed as reduction in cell viability measured after 48 hrs by CCK-8 assay; assay type: toxicity, cell-based; summary of the method: as §2
PC-3 [9] = assay: Cytotoxicity against human PC-3 cells assessed as reduction in cell viability at 0.05 uM measured after 24 hrs in presence of antioxidant N-acetyl-L-cysteine by SRB assay; assay type: functional, cell-based; summary of the method: as §3
PC-3 [10] = assay: Cytotoxicity against human PC-3 cells assessed as reduction in cell viability at 0.05 uM measured after 24 hrs by SRB assay; assay type: functional, cell-based; summary of the method: as §3

SMILES	selectivity ratio [1]	Activity (PC-3 [2])	IC50 (OVCAR-3)	IC50 at 48 h [3]	selectivity ratio [4]	IC50 (PC-3 [5])	Activity (PC-3 [6])	IC50 (MCF7)	Activity (PC-3 [7])	IC50 at 48 h [8]	Activity (PC-3 [9])	Activity (PC-3 [10])
O=S(=O)(c1ccccc1)c1c(OCCCO)no[n+]1[O-]	0.3	3.2 µM	3.3 µM	1.8 µM	0.9	7.2 µM	inactive	2.1 µM	Active	1.9 µM	–	–
COc1cc(/C=C/C(=O)N2CCC=CC2=O)cc(OC)c1OC [PIPLARTINE]	1.5	–	3.5 µM	5.3 µM	1	5.6 µM	–	5.4 µM	–	8.5 µM	–	–
O=S(=O)(c1ccccc1)c1c(OCCCCCCO)no[n+]1[O-]	3.4	3.2 µM	2.2 µM	1.7 µM	0.9	3.8 µM	–	2 µM	–	12.9 µM	–	–
O=S(=O)(c1ccccc1)c1c(OCCCCCCCCCCCCO)no[n+]1[O-]	137	3.2 µM	0.04 µM	14.8 µM	3.4	0.13 µM	–	4.3 µM	–	17.6 µM	inactive	Active
COc1cc(/C=C/C(=O)N2CCC=CC2=O)cc(OC)c1OCCCCCCOc1no[n+]([O-])c1S(=O)(=O)c1ccccc1	26.2	23.5 µM	0.3 µM	3.6 µM	3.1	0.13 µM	–	1.1 µM	–	3.3 µM	–	–
